Measurements published in ChEMBL document CHEMBL2021843, “Small peptide inhibitors of acetyl-peptide hydrolase having an uncommon mechanism of inhibition and a stable bent conformation” (J Med Chem, 2012).
Values belong to the compound of their own block, whether it stands above or below them. Activity calls are given as the source filed them. No cut-off for these calls is given here.

What was measured:
[1] = target: T1, Acylamino-acid-releasing enzyme (Sus scrofa) (UniProt P19205); assay: (§1) Inhibition of pig APEH using acetyl-Ala-pNA as substrate incubated for 2 mins prior to substrate addition by spectrophotometry
T1 sequence (whole entry): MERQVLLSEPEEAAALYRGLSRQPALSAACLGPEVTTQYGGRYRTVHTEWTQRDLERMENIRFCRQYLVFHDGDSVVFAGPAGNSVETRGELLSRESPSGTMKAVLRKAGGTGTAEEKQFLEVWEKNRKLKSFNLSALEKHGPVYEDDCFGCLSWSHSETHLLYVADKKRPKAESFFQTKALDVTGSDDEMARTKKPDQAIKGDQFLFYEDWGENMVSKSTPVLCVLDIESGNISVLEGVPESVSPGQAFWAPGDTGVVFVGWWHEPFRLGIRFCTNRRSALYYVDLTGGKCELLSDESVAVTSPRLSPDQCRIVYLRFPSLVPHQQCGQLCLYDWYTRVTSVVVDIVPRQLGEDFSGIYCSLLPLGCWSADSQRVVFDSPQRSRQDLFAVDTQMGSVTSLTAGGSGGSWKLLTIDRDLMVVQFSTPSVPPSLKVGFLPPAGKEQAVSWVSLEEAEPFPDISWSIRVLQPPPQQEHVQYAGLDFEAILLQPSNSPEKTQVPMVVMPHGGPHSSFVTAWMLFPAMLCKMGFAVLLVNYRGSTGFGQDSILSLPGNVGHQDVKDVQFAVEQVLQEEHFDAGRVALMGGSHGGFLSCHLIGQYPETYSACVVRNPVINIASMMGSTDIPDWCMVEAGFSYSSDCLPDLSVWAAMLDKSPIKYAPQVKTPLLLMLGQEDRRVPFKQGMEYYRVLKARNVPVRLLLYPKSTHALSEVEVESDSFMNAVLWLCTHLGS

[2] = Inhibition of chymotrypsin incubated for 30 mins prior to substrate addition by spectrophotometry
Method in brief: (§2)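 Panel of proteases tested up to a maximal 1000 μM inhibitor, each at its own pH: carboxypeptidase Y pH 7.0; chymotrypsin, elastase and trypsin pH 8.0; subtilisin and proteinase K pH 7.5. IC50 and maximal % inhibition were recorded.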

[3] = target: T1, Acylamino-acid-releasing enzyme (Sus scrofa); settings: 50 to 100 uM
[4] = Inhibition of carboxypeptidase Y at 1 mM incubated for 30 mins prior to substrate addition by spectrophotometry; method in brief: as §2
[5] = target: T2, Acylamino-acid-releasing enzyme (Homo sapiens) (UniProt P13798); assay: Inhibition of APEH in human HeLa cells after 24 hrs; format: cell-based
T2 sequence (whole entry): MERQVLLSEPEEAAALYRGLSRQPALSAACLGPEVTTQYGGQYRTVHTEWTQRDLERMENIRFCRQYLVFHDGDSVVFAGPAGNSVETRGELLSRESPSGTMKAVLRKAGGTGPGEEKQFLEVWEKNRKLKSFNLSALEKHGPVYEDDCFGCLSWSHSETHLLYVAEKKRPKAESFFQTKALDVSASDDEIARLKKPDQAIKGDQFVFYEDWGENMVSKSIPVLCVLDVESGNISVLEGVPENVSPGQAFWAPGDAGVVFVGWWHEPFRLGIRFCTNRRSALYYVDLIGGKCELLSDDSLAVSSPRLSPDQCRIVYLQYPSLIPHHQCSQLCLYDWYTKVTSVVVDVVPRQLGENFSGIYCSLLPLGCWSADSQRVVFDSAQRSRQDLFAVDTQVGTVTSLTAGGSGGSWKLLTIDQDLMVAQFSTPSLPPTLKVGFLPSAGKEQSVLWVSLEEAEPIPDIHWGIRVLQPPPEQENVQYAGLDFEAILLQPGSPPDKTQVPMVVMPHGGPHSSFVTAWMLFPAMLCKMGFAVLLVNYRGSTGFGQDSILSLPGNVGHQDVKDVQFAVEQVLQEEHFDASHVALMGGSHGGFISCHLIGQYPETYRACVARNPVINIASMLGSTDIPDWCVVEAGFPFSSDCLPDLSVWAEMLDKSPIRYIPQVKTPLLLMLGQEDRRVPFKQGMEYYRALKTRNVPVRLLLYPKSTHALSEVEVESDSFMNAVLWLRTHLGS
Method in brief: (§3)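 Melanoma A375 and cervical HeLa cells were exposed for 24 h to peptide at 50, 100 or 150 μM. Data are means ± SD.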

[6] = Inhibition of proteinase K incubated for 30 mins prior to substrate addition by spectrophotometry; method in brief: as §2
HeLa [7] = assay: Cytotoxicity against human HeLa cells assessed as LDH production after 24 hrs by spectrophotometry; format: functional, cell-based
Method in brief: (§4)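 LDH release into culture medium after 24 h exposure of HeLa or A375 cells to peptide (50, 100, 150 μM). Medium from untreated cultures served as control, and medium from cells exposed to 1% Triton X-100 served as the 100% release positive control. Data are means ± SD.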

[8] = Inhibition of chymotrypsin at 1 mM incubated for 30 mins prior to substrate addition by spectrophotometry; method in brief: as §2
[9] = Inhibition of elastase at 1 mM incubated for 30 mins prior to substrate addition by spectrophotometry; method in brief: as §2
A-375 [10] = assay: Proapoptotic activity in human A375 cells assessed as caspase 3-mediated hydrolysis of Ac-DEVD-AMC at 150 uM after 24 hrs by fluorimetry; format: functional, cell-based
Method in brief: (§5)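 Caspase 3 activity was measured fluorimetrically with a kit after 24 h exposure of HeLa or A375 cells to compound. It was expressed as fold increase over untreated culture. Data come from triplicate analyses in three experiments, given as means ± SD.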

[11] = target: T1, Acylamino-acid-releasing enzyme (Sus scrofa); settings: 150 uM
[12] = Inhibition of carboxypeptidase Y incubated for 30 mins prior to substrate addition by spectrophotometry; method in brief: as §2
A-375 [13] = assay: Proapoptotic activity in human A375 cells assessed as caspase 3-mediated hydrolysis of Ac-DEVD-AMC at 100 uM after 24 hrs by fluorimetry; format: functional, cell-based; method in brief: as §5
[14] = Inhibition of trypsin incubated for 30 mins prior to substrate addition by spectrophotometry; method in brief: as §2
[15] = target: T2, Acylamino-acid-releasing enzyme (Homo sapiens); assay: Inhibition of APEH in human A375 cells at 150 uM after 24 hrs; format: cell-based; settings: A-375; method in brief: as §3
[16] = target: T2, Acylamino-acid-releasing enzyme (Homo sapiens); assay: Inhibition of APEH in human HeLa cells at 150 uM after 24 hrs; format: cell-based; method in brief: as §3
[17] = Inhibition of subtilisin at 1 mM incubated for 30 mins prior to substrate addition by spectrophotometry; method in brief: as §2
[18] = target: T1, Acylamino-acid-releasing enzyme (Sus scrofa); settings: 50 uM
A-375 [19] = assay: Cytotoxicity against human A375 cells assessed as LDH production at 50 to 150 uM after 24 hrs by spectrophotometry; format: functional, cell-based; method in brief: as §4
[20] = Inhibition of proteinase K at 1 mM incubated for 30 mins prior to substrate addition by spectrophotometry; method in brief: as §2
[21] = target: T1, Acylamino-acid-releasing enzyme (Sus scrofa); settings: 1 mM
[22] = target: T3, Acylamino-acid-releasing enzyme (Sus scrofa, UniProt P19205); assay: as §1
T3 sequence (P19205 whole entry): T1 sequence (whole entry)

[23] = target: T2, Acylamino-acid-releasing enzyme (Homo sapiens); assay: Inhibition of APEH in human A375 cells after 24 hrs; format: cell-based; settings: A-375; method in brief: as §3
HeLa [24] = assay: Proapoptotic activity in human HeLa cells assessed as caspase 3-mediated hydrolysis of Ac-DEVD-AMC at 150 uM after 24 hrs by fluorimetry; format: functional, cell-based; method in brief: as §5
[25] = Inhibition of trypsin at 1 mM incubated for 30 mins prior to substrate addition by spectrophotometry; method in brief: as §2
HeLa [26] = assay: Cytotoxicity against human HeLa cells assessed as LDH production at 50 to 150 uM after 24 hrs by spectrophotometry; format: functional, cell-based; method in brief: as §4
HeLa [27] = assay: Proapoptotic activity in human HeLa cells assessed as caspase 3-mediated hydrolysis of Ac-DEVD-AMC at 100 uM after 24 hrs by fluorimetry; format: functional, cell-based; method in brief: as §5
[28] = Inhibition of elastase incubated for 30 mins prior to substrate addition by spectrophotometry; method in brief: as §2
[29] = Inhibition of subtilisin incubated for 30 mins prior to substrate addition by spectrophotometry; method in brief: as §2
HeLa [30] = assay: Proapoptotic activity in human HeLa cells assessed as caspase 3-mediated hydrolysis of Ac-DEVD-AMC at 30 uM after 24 hrs by fluorimetry relative to untreated control; format: functional; method in brief: as §5
HeLa [31] = assay: Proapoptotic activity in human HeLa cells assessed as caspase 3-mediated hydrolysis of Ac-DEVD-AMC at 50 uM after 24 hrs by fluorimetry relative to untreated control; format: functional; method in brief: as §5
HeLa [32] = assay: Cytotoxicity against human HeLa cells assessed as LDH production at 100 uM after 24 hrs by spectrophotometry; format: functional; method in brief: as §4

SMILES: CSCC[C@@H](NC(=O)[C@@H](CC(C)C)NC(=O)C(F)(F)F)C(=O)N1CCC[C@@H]1C(=O)N[C@H](CC(=O)O)C(N)=O
- Activity (HeLa [7]): inactive

SMILES: CC[C@@H](C)[C@@H](O)[C@H](C)C(=O)[C@H](C)/C=C(\C)C[C@H](C)[C@@H]1OC(=O)[C@H]1CC [EBELACTONE B]
- Activity (HeLa [7]): Dose-dependent effect
- fold change (FC) (HeLa [30]): 5
- fold change (FC) (HeLa [31]): 5
- Activity (HeLa [32]): 28%

Second part, led by results:

- inhibition [1]: inactive
SMILES: CSCC[C@@H](NC(=O)[C@@H](CC(C)C)NC(C)=O)C(=O)N1CCC[C@@H]1C(=O)N[C@H](Cc1cnc[nH]1)C(N)=O

- IC50 [2]: > 1000 µM
- inhibition [3]: Active
- Imax [4]: 30%
- inhibition [5]: Dose-dependent effect
- IC50 [6]: > 1000 µM
- Imax [8]: < 1%
- Imax [9]: < 1%
- Imax [11]: 72%
- IC50 [12]: 210 µM
- IC50 [14]: > 1000 µM
- Imax [15]: 50%
- Imax [16]: 80%
- Imax [17]: < 1%
- inhibition [18]: > 25%
- Imax [20]: < 1%
- Imax [21]: 72%
- IC50 [22]: 98 µM
- Ki [22]: 24 µM
- inhibition [23]: Dose-dependent effect
- Imax [25]: < 1%
- IC50 [28]: > 1000 µM
- IC50 [29]: > 1000 µM
SMILES: CSCC[C@@H](NC(=O)[C@@H](CC(C)C)NC(=O)C(F)(F)F)C(=O)N1CCC[C@@H]1C(=O)N[C@H](Cc1cnc[nH]1)C(N)=O
- Activity (HeLa [7]): inactive
- Activity (A-375 [10]): Active
- Activity (A-375 [13]): Active
- Activity (A-375 [19]): inactive
- Activity (HeLa [24]): Active
- Activity (HeLa [26]): inactive
- Activity (HeLa [27]): Active

- inhibition [1]: inactive
SMILES: CSCC[C@@H](NC(=O)[C@H](N)CC(C)C)C(=O)N1CCC[C@@H]1C(=O)N[C@H](Cc1cnc[nH]1)C(N)=O
